# ABHD5-PLIN5 inh = blocks binding of human ABHD5 to perilipin-5. AID 602281. actives 0.78% (n = 360,000). Q00G26+Q8WTS1. inhibition, % at 4 µM. Split G. princeps luciferase complementation, luminescence, 4 h;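 active = inhibition above the mean inhibition across every tested compound plus 3 SD, cut at about 22% in these data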
# NS3 helicase inh = HCV NS3 helicase inhibition. actives 0.56% (n = 290,000). AID 1800. NS3 helicase DNA unwinding, Cy5 molecular beacon fluorescence. inhibition, % at 10.9 µM;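 active = inhibition above the mean of all tested compounds plus 3 SD, set per campaign, cut at about 35% in these data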
#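 Material: hepatitis C virus NS3 helicase domain fragment enzyme; measured by: Cy5 fluorescence, 0 and 60 min reads; control set: DMSO and thioflavine S; incubation: 60 min unwinding reaction at 25 °C after ATP addition; read-out basis: % inhibition from 60/0 min fluorescence ratio, DMSO 0%, thioflavine S 100%; repeats: singlicate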
# A3G deaminase = inhibitors of human APOBEC3G DNA deaminase; Q9HC16; AID 493012; recombinant A3G, ssDNA deamination FAM/TAMRA fluorescence; actives 0.28% (n = 330,000); inhibition, % at 20 µM;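 active = inhibition of at least 40% at 20 µM, with no more than 30% in the related APOBEC3A deaminase screen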
# core dimer inh = blocks dimerization of HCV core protein | inhibition, % at 5 µM | actives 0.33% (n = 300,000) | TR-FRET GST/Flag-core106 dimerization, 1536-well;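 active = inhibition above the mean of all tested compounds plus 3 SD, set per screening campaign, cut at about 45% in these data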
#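 Material: Tagged HCV core106 pair (GST and Flag) | Amount: GST-core106 13.5 nM, Flag-core106 17 nM | Medium: KF-containing HEPES buffer, pH 7.45, DTT, CHAPS, BSA | Reagent: Eu donor and XL665 acceptor anti-tag antibodies | Schedule: 4 h at 22.5 °C | Technique: Time-resolved FRET, ex 340 nm, em 617 and 671 nm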
# PRMT1 inh = blocks human protein arginine methyltransferase 1; Q99873; recombinant PRMT1, activity-based probe fluorescence polarization; inhibition, % at 2.79 µM; actives 1.3% (n = 370,000); AID 652257;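 active = inhibition above about 21% made by adding two undisclosed values, limit read from the data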
# Target sequence (Q99873 whole entry, looked up): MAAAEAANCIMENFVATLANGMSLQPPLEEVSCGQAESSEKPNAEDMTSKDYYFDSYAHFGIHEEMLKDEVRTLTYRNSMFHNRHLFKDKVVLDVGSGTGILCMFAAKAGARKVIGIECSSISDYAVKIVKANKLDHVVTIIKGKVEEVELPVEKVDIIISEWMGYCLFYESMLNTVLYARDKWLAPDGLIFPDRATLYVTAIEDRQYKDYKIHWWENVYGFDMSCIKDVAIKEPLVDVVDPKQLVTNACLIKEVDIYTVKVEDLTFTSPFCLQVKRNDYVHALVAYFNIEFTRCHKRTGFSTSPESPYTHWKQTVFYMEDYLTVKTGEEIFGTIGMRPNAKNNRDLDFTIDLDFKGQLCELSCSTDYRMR
# A3A deaminase = human APOBEC3A DNA deaminase inhibition. P31941. recombinant A3A, FAM/TAMRA ssDNA deamination fluorescence. inhibition, % at 20 µM. actives 0.41% (n = 330,000);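 active = at least 40% inhibition at 20 µM here, with at most 30% in a related deaminase screen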
# Target sequence (P31941 whole entry, looked up): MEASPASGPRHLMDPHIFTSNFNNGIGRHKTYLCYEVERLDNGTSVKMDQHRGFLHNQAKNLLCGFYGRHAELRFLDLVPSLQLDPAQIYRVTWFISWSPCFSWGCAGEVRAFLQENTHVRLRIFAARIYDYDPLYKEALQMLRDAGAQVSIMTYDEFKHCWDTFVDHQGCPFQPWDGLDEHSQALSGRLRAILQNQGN
# ABHD5-PLIN5 conf = ABHD5-PLIN5 interaction inhibition, confirmed | biochemical ABHD5-PLIN5 interaction, luminescence | inhibition, % at 4 µM | shares compounds with ABHD5-PLIN5 inh | actives 67% (n = 2,200); in the data active = inhibition above about 23%
# HNF4 split-luc = active in HNF4 split-luciferase counter-screen for ABHD5-PLIN5 inhibitors; shares compounds with ABHD5-PLIN5 inh; inhibition, % at 4 µM; actives 77% (n = 2,200); AID 651674; HNF4 dimerization, luminescence, biochemical;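 active = mean inhibition across replicate wells exceeding the computed hit threshold, cut at about 13% in these data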;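 also: light from luciferase halves that rejoin when HNF4 fusion proteins dimerize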
# PRMT1 inh conf = PRMT1 (human) inhibition, FP confirmation | shares compounds with PRMT1 inh | recombinant His-PRMT1, activity-based probe fluorescence polarization | inhibition, % at 2.79 µM | actives 42% (n = 3,300) | AID 687036;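 active = mean inhibition across replicates above the hit cutoff derived for the earlier primary screen, cut at about 22% in these data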
# Hits are given with their value; i = inactive; nt = not tested or not shown. Shown are actives, neighbours in structure and some others; about 2.9% of the full set was active somewhere.
SMILES,ABHD5-PLIN5 inh,NS3 helicase inh,A3G deaminase,core dimer inh,PRMT1 inh,A3A deaminase,ABHD5-PLIN5 conf,HNF4 split-luc,PRMT1 inh conf
COc1ccc(C2c3cc(OC)c(OC)cc3CCN2C2CC(=O)N(c3ccccc3)C2=O)cc1OC (centres undefined),i,i,i,i,42,i,nt,nt,i
Fc1cccc(Cc2c(-c3ccco3)nc3c4ccccc4ccn23)c1,26.4,nt,nt,nt,29.8,nt,i,22.8,i
Fc1cccc(Cc2c(-c3ccco3)nc3ccc(Br)cn23)c1,71.6,nt,nt,nt,34.1,nt,43.9,77.6,i
CN(C)CCC(=O)C(Cc1ccccc1)c1ccccc1 (centres undefined),29.0,nt,i,i,42.1,i,59.8,92.8,31.7
Cc1cccc(CS(=O)(=O)c2ncc(Cl)c(C(=O)Nc3c(C)cccc3C)n2)c1,74.6,i,i,i,24.9,i,89.0,106.8,i
O=C(c1ccc(-c2ccc([N+](=O)[O-])cc2)o1)N1CCCCCCC1,38.6,nt,i,nt,30.7,i,42.2,32.6,i
O=C(NCCc1cccs1)Nc1nnc([C@H]2C[C@H](O)[C@@H](CO)O2)s1,i,nt,nt,nt,i,nt,nt,nt,nt
CC(C)(C)c1csc(NC(=O)CCS(=O)(=O)c2ccc(F)cc2)n1,i,nt,nt,nt,i,nt,nt,nt,nt
O=C(C=Cc1ccccc1)c1cc(Br)ccc1O,i,nt,nt,nt,i,nt,nt,nt,nt
CC(=O)c1c(C)nc2ccccc2c1N,i,i,i,i,i,i,nt,nt,nt
O=C(OCC(=O)N1N=C(c2ccc(Cl)cc2)CC1c1ccco1)c1cccnc1 (centres undefined),49.3,nt,i,nt,39.6,i,29.4,26.5,i
CCO[C@H]1OC(C(=O)N2CCN(Cc3ccc4c(c3)OCO4)CC2)=C[C@@H](c2csc3ccccc23)[C@@H]1CCCO,i,i,i,i,96,i,nt,nt,i
N#Cc1c([N+](=O)[O-])cc([N+](=O)[O-])cc1S(=O)(=O)Cc1ccccc1,36.2,nt,i,nt,72.2,i,63.8,94.9,60.9
COc1cc(C2CC(=O)Oc3cc(C)c(Br)c(C)c32)cc(OC)c1OC (centres undefined),i,nt,i,nt,i,i,nt,nt,nt
CC1CCN(C2CC(=O)N(c3ccccc3)C2=O)CC1 (centres undefined),i,i,i,i,81,i,nt,nt,i
Cc1ccc(CC2CC(=O)N(c3ccc(C)cc3)C2=O)cc1 (centres undefined),i,i,i,i,i,i,nt,nt,nt
CC(C)C[C@H](N)c1nnc(SCC(=O)Nc2ccc(Br)cc2)o1,i,i,i,i,i,i,nt,nt,nt
Brc1ccc2nc(-c3ccco3)c(Cc3ccsc3)n2c1,74.7,nt,nt,nt,36.0,nt,49.0,91.3,34.4
O=c1c(C(c2c(O)nc3n(c2=O)CCS3)c2cccc3ccccc23)c(O)nc2n1CCS2,i,i,i,i,i,i,nt,nt,nt
COc1cc(CN2CCCC(C(=O)c3ccc4c5c(cccc35)CC4)C2)cc(OC)c1O (centres undefined),29.1,i,i,i,27.9,i,i,39.7,i
C[C@@H]1CN([C@H](C)CO)C(=O)CCCn2cc(nn2)CO[C@H]1CN(C)S(=O)(=O)c1cccs1,i,nt,nt,nt,i,nt,nt,nt,nt
CCOC1=CC2=C(C(=O)C(Cl)=CC2=O)[C@@H]2CN(S(=O)(=O)c3ccc(C)cc3)[C@@H](c3ccccc3)[C@H]12,52.9,nt,nt,nt,50.4,nt,103.5,58.4,90.9
Cc1cc(Br)cn2c(Cc3cccc(F)c3)c(-c3ccco3)nc12,nt,nt,nt,nt,35,nt,nt,nt,30
Cc1cccc(-n2c(C)c(C)c3c(N)ncnc32)c1,i,i,i,i,i,i,nt,nt,nt
COc1ccc(C2C(C(=O)c3cccs3)=C(O)C(=O)N2c2cccc(C)n2)cc1 (centres undefined),i,i,i,i,i,i,nt,nt,nt
SMILES,ABHD5-PLIN5 inh,NS3 helicase inh,A3G deaminase,core dimer inh,PRMT1 inh,A3A deaminase,ABHD5-PLIN5 conf,HNF4 split-luc,PRMT1 inh conf
O=C(Nc1ccc(F)cc1)c1nc(S(=O)(=O)Cc2ccccc2)ncc1Cl,60.1,i,i,i,39.3,i,90.4,97.0,i
CCCCOCCCNC(=O)C[C@@H]1C(=O)N(Cc2ccc(OC)cc2)/C2=C/CCCCC[C@@]21C(=O)OCC,nt,nt,nt,nt,i,nt,nt,nt,nt
O=C1OC(c2ccc(Cl)cc2)=N/C1=C\C=C\c1ccco1,52.8,i,i,i,39.3,i,i,17.3,i
NC(=S)C1COc2ccccc2O1 (centres undefined),i,i,i,i,i,i,nt,nt,nt
Cc1cc(C)nc(S/C=C/C(=O)c2ccccc2F)n1,47.8,i,i,i,25.2,i,95.8,100.5,i
COc1ccccc1-n1nnnc1SCC(=O)Nc1ccc(C)c(N)c1,i,i,i,i,i,i,nt,nt,nt
Cc1cccc(C2NC(=O)c3c(sc(C)c3C)N2)c1O (centres undefined),i,i,i,i,53,i,nt,nt,i
CN(C)c1ccc(/C=C(/NC(=O)c2ccccc2)C(=O)N2CCCC2)cc1,i,i,i,i,i,i,nt,nt,nt
O=C(Nc1nnc([C@H]2C[C@H](O)[C@@H](CO)O2)s1)c1ccccc1F,i,nt,nt,nt,i,nt,nt,nt,nt
O=C1OC(c2ccccc2)=N/C1=C\C=C\c1ccco1,38.7,i,i,i,26.2,i,i,34.6,i
CC1(Cc2cc(Cl)ccc2C(F)(F)F)C(=O)Nc2c(Cl)cccc21 (centres undefined),i,nt,nt,nt,i,nt,nt,nt,nt
CC[n+]1c(/C=C(/C)SC)sc2ccccc21,i,i,i,i,96,i,nt,nt,24
CN(C)Cc1ccccc1Sc1ccc2c(c1)CCCC2,i,nt,i,i,i,i,nt,nt,nt
COc1ccc(CCN(C)C2CC(=O)N(c3ccccc3)C2=O)cc1OC (centres undefined),i,i,i,i,46,i,nt,nt,i
Cc1ccc(NC(=O)c2nc(S(=O)(=O)Cc3ccccc3)ncc2Cl)cc1,71.9,i,i,i,37.7,i,93.8,101.7,23.4
CC(C)N1C(=O)c2ccccc2NC(=O)C1C(=O)NCc1cccc(C(F)(F)F)c1 (centres undefined),i,nt,nt,nt,i,nt,nt,nt,nt
Cc1nc(NC(=O)COC(=O)c2cccs2)c(Cl)cc1Cl,i,nt,i,nt,i,i,nt,nt,nt
O=S1(=O)c2ccc(N3CCSCC3)cc2Oc2ccccc2CN1Cc1cn(Cc2ccc(F)cc2)nn1,nt,nt,nt,nt,i,nt,nt,nt,nt
CSc1ncnc2c1ncn2CCCN1CCN(C(=O)C2CC2)CC1,i,nt,nt,nt,i,nt,nt,nt,nt
Cc1cccc(N(Cc2ccccc2)C(=O)c2cc(S(=O)(=O)N3CCOCC3)ccc2Cl)c1,i,nt,i,i,i,i,nt,nt,nt
O=C(CSc1ncn[nH]1)c1cccc([N+](=O)[O-])c1,34.5,i,i,i,31.6,i,i,26.2,25.0
CCC(=O)N(C)/C=C1\Sc2ccccc2C1=O,i,i,i,i,56,i,nt,nt,45
O=C(/C=C/c1ccccc1Cl)N1CCCN(C(=O)/C=C/c2ccccc2Cl)CC1,i,i,i,i,i,i,nt,nt,nt

# High-throughput results: PubChem BioAssay, several laboratories
